Rin1-Abl PPI inh = inhibitors of human Rin1-Abl protein interaction; P00519+Q13671; TR-FRET Rin1/Abl binding, biochemical; 0.4% of 360,000 active; AID 588664; inhibition, % at 7.35 µM; in the data active means inhibition above about 5%, passing the limit was not always enough
Arr AP2 block = inhibitors of human beta-arrestin and AP2 interaction; FITC-arrestin peptide / GST-AP2 beads, flow cytometry; AP2 beta2 appendage carries R879A mutation; AID 504490; inhibition, % at 10 µM; 0.31% of 340,000 active;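 active means inhibition above a set limit, near 3 SD of compounds lacking own fluorescence, cut at about 54% in these data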;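 further: plate controls were DMSO wells for no effect and 5 µM unlabelled arrestin peptide for full effect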
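Material – GST-tagged AP2 beta2-adaptin appendage (R879A) on 4 µm glutathione beads · Probe or stimulus – fluorescein-tagged arrestin peptide at 50 nM final · Timing – 12 min plus 1 h, RT · Detection – bead flow cytometry, FITC channel · Read-out basis – inhibition as reduced fluorescein signal on beads, percent · Medium – PBS plus Tween 20 (0.05%) and BSA (0.1%)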
MT1-MMP act inh = MT1-MMP (human) activation inhibition; P50281; HT1080 RFP-PRO-GFP cells, GFP/RFP ratio fluorescence, overnight; percent of plate control window, DMSO zero; GFP/RFP ratio change, % at 20 µM; 0.061% of 360,000 active; AID 651647;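 active means GFP/RFP ratio change of at least 30% with cell ATP level not reduced by more than half and red fluorescence within 50% of control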
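Assay system: HT1080 RFP-PRO-GFP cells | Dosing: 20 µM single dose, 1% DMSO | Incubation: Cells overnight before dosing, compound overnight, 37 °C, 5% CO2 | Evaluation: GFP/RFP fluorescence ratio | Control set: DMSO-only wells and HT1080 RFP-L50D-GFP cell wells as references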
SKN-1 inh = blocks SKN-1 activity in C. elegans | inhibition, % at 21.8 µM | C. elegans VP596 Pgst-4::GFP/RFP ratio, acrylamide-induced, 24 h | 0.49% of 360,000 active | AID 624304;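 active means interference check ratio from 0.5 to 1.5 plus GFP to RFP signal ratio inhibition reaching or exceeding a fixed threshold, cut at about 30% in these data, passing the limit was not always enough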
Tb MetRS inh = blocks T. brucei methionyl-tRNA synthetase activity | 0.4% of 360,000 active | inhibition, % at 11.9 µM | AID 624268 | purified T. brucei MetRS, ATP depletion, Kinase-Glo luminescence;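 active means inhibition above a per-plate cutoff of the control wells' mean inhibition plus 3 SD, cut at about 5.5% in these data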;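 further: 0% = DMSO wells median and 100% = median of wells with control inhibitor compound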
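Dosing: 11.9 µM single point; system: parasite MetRS enzyme; technique: luminescence of leftover ATP; times: 15 min enzyme-compound preincubation, 2 h reaction, 10 min detection, 25 °C; replicates: each compound tested once; read-out basis: percent inhibition relative to median high and low control wells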
Arr AP2 CP1 = blocks beta-arrestin peptide binding to human AP2; inhibition, % at 10 µM; 2% of 1,300 active; shares compounds with Arr AP2 block; GST-AP2 beads, FITC arrestin peptide binding, flow cytometry; GST-fused beta2-adaptin appendage, R879A mutant;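 active means inhibition above a set limit, roughly 3 SD of non-fluorescent compound noise, cut at about 38% in these data; inactive means inhibition at or below that limit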;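 further: loss of bead fluorescence from 50 nM FITC arrestin peptide bound to appendage; 0% = negative control wells and 100% = excess unlabelled arrestin peptide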
Target sequence (P63010 whole entry, looked up, the tested form may be a part, one chain of several): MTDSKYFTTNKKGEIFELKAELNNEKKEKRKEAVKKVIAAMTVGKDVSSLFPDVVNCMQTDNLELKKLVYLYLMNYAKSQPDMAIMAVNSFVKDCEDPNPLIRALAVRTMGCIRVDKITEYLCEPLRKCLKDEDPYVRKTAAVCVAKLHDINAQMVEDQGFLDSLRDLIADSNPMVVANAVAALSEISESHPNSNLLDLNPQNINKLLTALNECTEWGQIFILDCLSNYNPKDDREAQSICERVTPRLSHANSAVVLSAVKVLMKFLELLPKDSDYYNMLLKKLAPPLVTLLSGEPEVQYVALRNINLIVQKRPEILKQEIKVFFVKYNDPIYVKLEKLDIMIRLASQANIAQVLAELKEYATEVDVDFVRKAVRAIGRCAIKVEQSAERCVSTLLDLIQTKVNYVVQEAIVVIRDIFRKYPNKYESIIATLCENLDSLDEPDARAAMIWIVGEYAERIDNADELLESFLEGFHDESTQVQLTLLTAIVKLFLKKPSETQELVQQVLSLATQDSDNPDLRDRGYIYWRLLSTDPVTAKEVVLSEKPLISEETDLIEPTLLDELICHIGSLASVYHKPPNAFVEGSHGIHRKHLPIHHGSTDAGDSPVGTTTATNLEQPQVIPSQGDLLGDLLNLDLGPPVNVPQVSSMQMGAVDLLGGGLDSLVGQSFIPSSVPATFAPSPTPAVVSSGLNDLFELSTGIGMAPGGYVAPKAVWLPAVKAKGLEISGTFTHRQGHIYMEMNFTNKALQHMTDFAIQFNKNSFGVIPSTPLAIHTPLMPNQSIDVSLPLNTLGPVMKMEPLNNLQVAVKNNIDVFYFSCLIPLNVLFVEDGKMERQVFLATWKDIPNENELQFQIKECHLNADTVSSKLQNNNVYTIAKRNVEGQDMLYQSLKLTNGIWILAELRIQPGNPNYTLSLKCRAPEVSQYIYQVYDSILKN
GST GSH counter = GST-GSH bead binding interference, counter-screen | 2% of 1,300 active | GST-fluorescein binding to GSH beads, fluorescence | inhibition, % at 10 µM | shares compounds with Arr AP2 block;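 active means inhibition above 50%, about 3 SD of the inhibition seen with non-fluorescent compounds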;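 further: fluorescein maleimide labelled GST captured on 4 micron glutathione beads; higher means more loss of bead fluorescence from quenching or blocked binding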
* = called active by the depositor; / = no result shown. A selection: hits, their analogues and other compounds. The true share with any hit is near 1.6%.

SMILES	Rin1-Abl PPI inh	Arr AP2 block	MT1-MMP act inh	SKN-1 inh	Tb MetRS inh	Arr AP2 CP1	GST GSH counter
COc1ccc(CN(C)CC(=O)Nc2cc3oc4ccccc4c3cc2OC)c(OC)c1	-2	6	4	12	0	-3	2
COc1ccc2c(c1OC)C(CC(C)=O)N1CCc3cc4c(cc3C1C2=O)OCO4 (stereo not given)	3	/	-29	8	0	/	/
Cc1ccccc1S(=O)(=O)NC(=O)C1(C)CCN1C(=O)Cc1cccs1 (stereo not given)	-3	/	0	13	0	/	/
COc1ccc(OC)c(S(=O)(=O)Nc2cccc(-c3ccc(N4CCCCCC4)nn3)c2)c1	-3	60*	2	-2	0	6	-4
COc1ccc(C(=O)C2CCCN(C(=O)CSC)C2)cc1OC (stereo not given)	-2	31	0	-3	1	/	/
O=C(Nc1cc(Cl)ccc1-n1cncn1)c1ccccc1OC(F)F	2	68*	-1	-3	-1	6	-6
CCn1c(=O)cc(OCC(=O)N2CCN(c3cccc(C(F)(F)F)c3)CC2)c2ccccc21	-4	23	10	-17	-1	/	/
O=C(NC(=S)Nc1ccc(N2CCOCC2)cc1)c1cccs1	0	60*	6	-2	0	-4	3
O=C(Nc1ccccc1)Nc1nnc([C@H]2C[C@H](O)[C@@H](CO)O2)s1	-2	/	0	2	3	/	/
COc1cc(OC)c(NS(=O)(=O)c2cc(C(=O)NCCCN3CCOCC3)ccc2C)cc1Cl	-3	/	-3	2	0	/	/
CCn1c(=O)n(CC(=O)NCc2ccccc2OC)c(=O)c2ccccc21	1	-7	-1	8	-1	/	/
Nc1nnc(SCC(=O)OCC(=O)Nc2ccccc2F)s1	3	57*	1	-9	-1	-6	-10
CCn1c(=O)n(CC)c2cc(N3CCCC3)c(NC(=O)c3cc(Br)ccc3OC)cc21	/	/	/	/	/	4	1
COc1cccc(NC(=O)C2(C)CCN2C(=O)C2CCCCC2)c1 (stereo not given)	-1	/	-1	25	0	/	/
Nc1nc2ccccc2cc1C(=O)NCCCCc1ccccc1	/	/	13	18	3	/	/
CSc1nc(-c2ccc(Cl)cc2)nn1S(=O)(=O)c1ccccc1	2	18	4	-3	-1	/	/
COc1ccc(-c2nc(-c3ccccn3)ncc2S(C)(=O)=O)cc1	0	3	1	3	0	/	/
O=C(C[C@@H]1CC[C@@H]2[C@H](COC[C@H](O)CN2C(=O)Nc2ccc(F)cc2)O1)NCCc1ccncc1	/	/	5	-4	-1	/	/
CC1(CO)CCCC1NCCNC1CCCC1(C)CO (stereo not given)	3	/	5	14	-1	/	/
NS(=O)(=O)c1ccc(CCNS(=O)(=O)c2cccc3nsnc23)cc1	3	62*	2	-4	0	-8	-5
C=CCN1/C(=C(\C#N)C2=NS(=O)(=O)c3ccccc32)N(C)c2ccccc21	-1	55*	-8	-17	0	8	-4
COc1ccccc1NC(=O)CC(=O)c1ccccc1	1	-6	6	10	-1	1	1
O=C1CCCC(O)=C1Sc1ccccc1C(=O)O	7	74*	2	-2	0	11	7
Cc1ccc(CNC(=O)Cn2cnc(S(=O)(=O)N3CCC(C)CC3)c2)o1	1	55*	2	0	-1	-4	0
N#Cc1cccc(NC(=O)CNc2cccc(S(=O)(=O)N3CCCCC3)c2)c1	-2	6	-11	9	0	/	/
SMILES	Rin1-Abl PPI inh	Arr AP2 block	MT1-MMP act inh	SKN-1 inh	Tb MetRS inh	Arr AP2 CP1	GST GSH counter
CN(C)c1oc(COc2ccccc2F)nc1C#N	2	-2	2	30	0	/	/
Fc1ccc(CSc2nc3ncc(Br)cc3[nH]2)cc1	-21	3	1	22	3	/	/
COc1ccc(NC(=O)c2ccc(S(=O)(=O)C(F)F)cc2)c(OC)c1	-1	60*	4	-8	0	0	-7
Cc1cccc(NC(=S)N(Cc2ccc(Cl)cc2)Cc2ccc(C(=O)O)cc2)c1	2	56*	-3	6	0	3	-4
Cc1ccc(C(=O)N2CCC(C)CC2)cc1NC1=NC2CS(=O)(=O)CC2S1 (stereo not given)	8	-6	0	-2	0	/	/
COCCN1C(=O)C(CC(=O)Nc2ccc(C(C)=O)cc2)SC1=Nc1ccccc1 (stereo not given)	1	-5	1	10	0	/	/
COc1cc2c(cc1NC(=O)CN(C)Cc1ccc(OC)c(OC)c1)oc1ccccc12	1	18	-7	4	0	0	-10
O=C(Nc1ccc2c(c1)OCO2)c1cc(C2CCCCN2S(=O)(=O)c2ccccc2)on1 (stereo not given)	1	/	2	15	0	/	/
COc1cc(C(=O)OCC(=O)Nc2nnc(-c3ccccc3)o2)cc(OC)c1OC	2	55*	11	-7	0	-6	-8
Cc1ccc(-c2nnn(CC(=O)N(c3ccccc3)C(C(=O)NCC3CCCO3)c3ccc(F)cc3)n2)o1 (stereo not given)	5	66*	-3	5	0	6	0
COc1ccc(-c2nc(CS(=O)CC(=O)NC3CCC(C)CC3)c(C)o2)cc1OC (stereo not given)	5	54*	2	-16	0	-11	0
COC(=O)CCCn1cc(CN2CC(N3CCN(Cc4ccccc4F)CC3)CS2(=O)=O)nn1 (stereo not given)	/	/	6	6	0	/	/
CCOC(=O)C1=C(COC(=O)CCCOc2ccccc2)NC(=O)NC1C (stereo not given)	-2	0	3	-10	0	-9	-4
CCOC(=O)C1=C(COC(=O)CCOc2ccc(OCC)cc2)NC(=O)NC1C (stereo not given)	-1	-6	6	5	0	0	1
CCNS(=O)(=O)c1ccc(NC(=O)Cn2nc(C(F)(F)F)cc2C)cc1	2	62*	0	-7	1	7	5
O=C(CN1c2ccccc2S(=O)(=O)c2ccccc21)Nc1ccccc1F	6	7	3	-23	0	/	/
CSc1ccccc1C(=O)Nc1cc(C)cc(C)c1	3	-6	2	-5	-1	/	/
Oc1ccc(/C=N/Nc2ccc(C(F)(F)F)cn2)c(O)c1	5	37	-8	5	-1	/	/

Screens deposited in PubChem by several laboratories.
